# Experimental data taken from ChEMBL document CHEMBL1131143, “Predictive models for GABAA/benzodiazepine receptor subtypes: studies of quantitative structure-activity relationships for imidazobenzodiazepines at five recombinant GABAA/benzodiazepine receptor subtypes [alphaxbeta3gamma2 (x = 1-3, 5, and 6)] via comparative molecular field analysis” (J Med Chem, 1998).
# How the values were obtained:
# Type in all cases: protein-complex assay
# [1] = target: T1, GABA-A receptor; alpha-5/beta-3/gamma-2 (Homo sapiens, UniProt P18507+P28472+P31644); test: Binding affinity for Gamma-aminobutyric acid A receptor alpha-5-beta-3-gamma-2
# T1 sequence (P18507 whole entry): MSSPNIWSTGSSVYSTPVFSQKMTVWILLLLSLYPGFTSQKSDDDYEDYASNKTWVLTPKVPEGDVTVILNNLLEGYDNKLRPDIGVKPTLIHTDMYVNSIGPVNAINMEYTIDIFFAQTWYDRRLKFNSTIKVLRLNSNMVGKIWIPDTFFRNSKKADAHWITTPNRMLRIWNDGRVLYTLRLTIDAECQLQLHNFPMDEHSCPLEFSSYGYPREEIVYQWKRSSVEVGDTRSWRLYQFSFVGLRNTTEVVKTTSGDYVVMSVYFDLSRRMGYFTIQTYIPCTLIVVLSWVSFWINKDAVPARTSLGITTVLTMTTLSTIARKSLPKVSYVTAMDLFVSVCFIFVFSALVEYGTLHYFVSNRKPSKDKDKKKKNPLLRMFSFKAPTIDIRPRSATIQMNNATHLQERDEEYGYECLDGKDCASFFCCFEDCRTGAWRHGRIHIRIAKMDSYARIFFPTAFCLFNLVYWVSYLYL
# T1 sequence (P28472 whole entry): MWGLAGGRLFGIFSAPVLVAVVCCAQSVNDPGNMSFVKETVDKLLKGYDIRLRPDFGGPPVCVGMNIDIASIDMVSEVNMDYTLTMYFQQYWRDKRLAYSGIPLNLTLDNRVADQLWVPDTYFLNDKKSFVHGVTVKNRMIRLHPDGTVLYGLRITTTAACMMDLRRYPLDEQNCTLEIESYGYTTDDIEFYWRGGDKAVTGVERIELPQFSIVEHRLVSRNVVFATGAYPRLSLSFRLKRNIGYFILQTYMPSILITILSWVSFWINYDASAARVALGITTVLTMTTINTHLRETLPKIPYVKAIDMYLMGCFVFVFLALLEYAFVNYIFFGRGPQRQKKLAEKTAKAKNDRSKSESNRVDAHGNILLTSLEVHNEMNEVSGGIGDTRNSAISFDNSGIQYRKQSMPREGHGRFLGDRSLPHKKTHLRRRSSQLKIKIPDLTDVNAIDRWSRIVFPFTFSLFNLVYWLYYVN
# T1 sequence (P31644 whole entry): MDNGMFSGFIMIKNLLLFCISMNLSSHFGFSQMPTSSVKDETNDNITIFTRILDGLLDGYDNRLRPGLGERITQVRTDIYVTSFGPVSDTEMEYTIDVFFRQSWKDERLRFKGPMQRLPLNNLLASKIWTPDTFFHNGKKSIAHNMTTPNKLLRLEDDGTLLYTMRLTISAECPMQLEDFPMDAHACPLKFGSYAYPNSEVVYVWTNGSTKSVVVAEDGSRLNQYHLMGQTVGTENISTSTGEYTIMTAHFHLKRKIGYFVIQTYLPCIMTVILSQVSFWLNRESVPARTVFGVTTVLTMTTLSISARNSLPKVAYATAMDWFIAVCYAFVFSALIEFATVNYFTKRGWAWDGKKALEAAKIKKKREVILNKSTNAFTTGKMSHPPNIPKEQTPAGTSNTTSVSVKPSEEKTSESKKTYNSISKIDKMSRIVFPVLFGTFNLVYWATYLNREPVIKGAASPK
# [2] = target: GABA-A receptor; alpha-1/beta-3/gamma-2 (Homo sapiens) (UniProt P14867+P18507+P28472); test: It is the ratio of Ki value for alpha-1-beta-3-gamma-2 to that of alpha-5-beta-3-gamma-2
# [3] = target: GABA-A receptor; alpha-6/beta-3/gamma-2 (Homo sapiens, UniProt P18507+P28472+Q16445); test: Binding affinity against Gamma-aminobutyric acid A receptor alpha-6-beta-3-gamma-2
# Sequence of GABA-A receptor; alpha-6/beta-3/gamma-2 (Q16445 whole entry, one chain of several): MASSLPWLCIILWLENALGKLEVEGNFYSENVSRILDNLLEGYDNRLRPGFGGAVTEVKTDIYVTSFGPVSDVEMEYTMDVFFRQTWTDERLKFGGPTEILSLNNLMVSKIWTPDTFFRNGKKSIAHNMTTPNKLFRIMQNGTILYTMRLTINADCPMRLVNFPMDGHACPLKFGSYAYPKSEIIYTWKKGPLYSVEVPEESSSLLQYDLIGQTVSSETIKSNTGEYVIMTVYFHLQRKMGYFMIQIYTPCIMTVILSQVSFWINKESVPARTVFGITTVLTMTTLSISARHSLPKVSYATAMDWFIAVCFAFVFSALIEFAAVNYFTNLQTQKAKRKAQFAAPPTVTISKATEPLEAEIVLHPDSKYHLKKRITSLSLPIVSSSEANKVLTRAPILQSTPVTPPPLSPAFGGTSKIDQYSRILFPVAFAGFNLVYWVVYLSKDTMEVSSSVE
# In short: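 Cells scraped into PBS, spun at 3000g, resuspended in 10 mM KH₂PO₄/100 mM KCl pH 7.4. Nonspecific binding with 10⁻⁵ M diazepam; 1 h to equilibrium at 4 °C; filtration, ice-cold buffer wash, scintillation counting.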
# [4] = target: T2, GABA-A receptor; alpha-3/beta-3/gamma-2 (Homo sapiens, UniProt P18507+P28472+P34903); test: Binding affinity against alpha-3-beta-3-gamma-2 GABAA/BzR receptor subtype.
# T2 sequence (P18507 whole entry): T1 sequence (P18507 whole entry)
# T2 sequence (P28472 whole entry): T1 sequence (P28472 whole entry)
# T2 sequence (P34903 whole entry): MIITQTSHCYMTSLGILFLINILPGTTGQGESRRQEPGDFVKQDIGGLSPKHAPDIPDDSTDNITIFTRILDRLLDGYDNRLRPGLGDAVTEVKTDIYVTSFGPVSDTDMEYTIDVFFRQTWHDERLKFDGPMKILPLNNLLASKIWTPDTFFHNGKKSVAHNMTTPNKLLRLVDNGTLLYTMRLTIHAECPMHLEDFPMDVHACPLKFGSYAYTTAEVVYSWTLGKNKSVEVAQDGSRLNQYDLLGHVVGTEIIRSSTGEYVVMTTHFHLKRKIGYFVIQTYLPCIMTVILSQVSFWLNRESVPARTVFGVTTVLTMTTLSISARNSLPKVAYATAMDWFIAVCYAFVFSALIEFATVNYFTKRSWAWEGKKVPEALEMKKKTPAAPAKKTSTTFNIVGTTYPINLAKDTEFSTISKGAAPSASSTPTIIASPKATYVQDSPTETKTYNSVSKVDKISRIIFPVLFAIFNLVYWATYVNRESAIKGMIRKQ
# [5] = target: T3, GABA-A receptor; alpha-1/beta-3/gamma-2 (Homo sapiens, UniProt P14867+P18507+P28472); test: Binding affinity against alpha-1-beta-3-gamma-2 GABAA/BzR receptor subtype.
# T3 sequence (P14867 whole entry): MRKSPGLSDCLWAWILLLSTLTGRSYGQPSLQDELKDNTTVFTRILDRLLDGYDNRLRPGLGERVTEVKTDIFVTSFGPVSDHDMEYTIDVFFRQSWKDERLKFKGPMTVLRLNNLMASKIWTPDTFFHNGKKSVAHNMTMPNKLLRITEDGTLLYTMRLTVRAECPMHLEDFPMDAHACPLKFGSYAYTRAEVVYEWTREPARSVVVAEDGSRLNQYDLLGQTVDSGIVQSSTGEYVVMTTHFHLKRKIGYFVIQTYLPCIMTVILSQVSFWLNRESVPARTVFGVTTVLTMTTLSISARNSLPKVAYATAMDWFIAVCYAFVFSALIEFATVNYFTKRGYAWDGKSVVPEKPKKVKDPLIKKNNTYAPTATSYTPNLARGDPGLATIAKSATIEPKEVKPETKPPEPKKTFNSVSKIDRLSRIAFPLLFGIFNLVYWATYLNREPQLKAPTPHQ
# T3 sequence (P18507 whole entry): T1 sequence (P18507 whole entry)
# T3 sequence (P28472 whole entry): T1 sequence (P28472 whole entry)
# [6] = target: T4, GABA-A receptor; alpha-2/beta-3/gamma-2 (Homo sapiens, UniProt P18507+P28472+P47869); test: Binding affinity tested against alpha-2-beta-3-gamma-2 GABAA/BzR receptor subtype.
# T4 sequence (P18507 whole entry): T1 sequence (P18507 whole entry)
# T4 sequence (P28472 whole entry): T1 sequence (P28472 whole entry)
# T4 sequence (P47869 whole entry): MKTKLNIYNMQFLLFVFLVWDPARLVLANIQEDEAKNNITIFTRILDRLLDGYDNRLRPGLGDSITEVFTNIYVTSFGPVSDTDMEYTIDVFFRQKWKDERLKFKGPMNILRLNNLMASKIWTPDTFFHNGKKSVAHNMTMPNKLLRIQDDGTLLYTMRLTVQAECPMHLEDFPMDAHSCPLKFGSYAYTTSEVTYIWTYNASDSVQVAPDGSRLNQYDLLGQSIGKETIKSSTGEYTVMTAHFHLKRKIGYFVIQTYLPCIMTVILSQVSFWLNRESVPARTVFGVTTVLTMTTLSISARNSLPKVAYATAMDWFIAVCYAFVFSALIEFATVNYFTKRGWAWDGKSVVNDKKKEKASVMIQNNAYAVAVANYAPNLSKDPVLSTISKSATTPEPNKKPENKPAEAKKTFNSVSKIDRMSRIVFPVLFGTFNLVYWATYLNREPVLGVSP
SMILES,Ki [1] [nM],Ratio [2],Ki [3] [nM],Ki [4] [nM],Ki [5] [nM],Ki [6] [nM]
CN1Cc2c(C(=O)OC(C)(C)C)ncn2-c2ccc(Cl)cc2C1=O,0.65,26.6,4,29.1,17.3,21.6
CCCCCc1ncn2c1CN(C)C(=O)c1cc(Cl)ccc1-2,369,5.6,960,2910,2050,2900
CCc1ccc2c(c1)C(=O)N(C)Cc1c(C(=O)OC(C)(C)C)ncn1-2,1.72,8.6,22.9,25.3,14.8,56
C#Cc1ccc2c(c1)C(=O)N1CCC[C@H]1c1c(-c3nc(C(C)C)no3)ncn1-2,4.8,15,333,97,73,85
CCOC(=O)c1ncn2c1[C@@H]1CCCN1C(=O)c1cc(OC)ccc1-2,0.45,108,83.2,27.5,48.5,27.4
CN1Cc2c(C(=O)OC(C)(C)C)ncn2-c2ccc(N=[N+]=[N-])cc2C1=O,0.3,24.3,5.25,5.66,7.25,
CCN(CC)Cc1ncn2c1CN(C)C(=O)c1cc(Cl)ccc1-2,2580,3.2,30200,15400,9480,30000
C#Cc1ccc2c(c1)C(=O)N1CC[C@H]1c1c(-c3nc(C(C)C)no3)ncn1-2,8.5,18,267,122,156,88
CN1Cc2c(C(=O)OC(C)(C)C)ncn2-c2ccc(Br)cc2C1=O,0.47,24.3,9.4,9.2,11.4,10.7
CCOC(=O)c1ncn2c1[C@@H]1CCN1C(=O)c1cc(Br)ccc1-2,0.3,56,31,6.7,17,13
CCOC(=O)c1ncn2c1[C@H]1CCCN1C(=O)c1cc(Br)ccc1-2,> 1000,,> 1000,> 1000,> 1000,> 1000
CCOC(=O)c1ncn2c1[C@@H]1CCCN1C(=O)c1cc(Br)ccc1-2,1,49,46,15,49,29
CC(=O)c1ncn2c1CN(C)C(=O)c1cc(Cl)ccc1-2,2610,6.7,29500,22100,17500,33800
CCOC(=O)c1ncn2c1CN(C)C(=O)c1cc(C#CC[Si](C)(C)C)ccc1-2,> 300,,> 300,> 300,> 300,> 300
CN1Cc2c(C(=O)OC(C)(C)C)ncn2-c2ccc(N=C=S)cc2C1=O,2.5,6.8,30.7,50,17.1,33.7
C#Cc1ccc2c(c1)C(=O)N1CC[C@H]1c1c(-c3nc(C)no3)ncn1-2,7.2,,266,91,,56
CCOC(=O)c1ncn2c1[C@H]1CCCN1C(=O)c1cc(C#C[Si](C)(C)C)ccc1-2,> 1000,,> 1000,> 1000,> 1000,> 1000
CN1Cc2c(C(=O)OC(C)(C)C)ncn2-c2ccc(N3CCCC3)cc2C1=O,9.25,0.63,325,169,5.8,
C#Cc1ccc2c(c1)C(=O)N1CCC[C@@H]1c1c(-c3nc(C)no3)ncn1-2,157,,> 1000,> 1000,> 1000,> 1000
CN1Cc2c(CO)ncn2-c2ccc(Cl)cc2C1=O,> 300,,> 300,> 300,> 300,> 300
CN1Cc2c(C(=O)OC(C)(C)C)ncn2-c2ccc(O)cc2C1=O,0.14,10.7,6.89,0.53,1.5,
CCOC(=O)c1ncn2c1CN(C)C(=O)c1cc(Cl)ccc1-2 [Ro-151310],,8,,,,
C=Cc1ccc2c(c1)C(=O)N(C)Cc1c(C(=O)OCC)ncn1-2,0.4,20.8,,6.9,8.3,10.2
CCOC(=O)c1ncn2c1CN(C)C(=O)c1cc(N=[N+]=[N-])ccc1-2 [Ro-154513],0.27,,,,,
CCOC(=O)c1ncn2c1CN(C)C(=O)c1cc(C#C[Si](C)(C)C)ccc1-2,5,24.2,114,198,,142
COc1ccc2c(c1)C(=O)N(C)Cc1c(C(=O)OC(C)(C)C)ncn1-2,0.293,23,8.28,7.42,6.74,
